The structures appear in SMILES notation.

For experiment [1], the system named is Trichophyton rubrum. In words: Antifungal activity against Trichophyton rubrum at 500 ug/ml after 72 hrs by agar diffusion method. The experiment is classed as functional. To be noted: read-out: DIZ. The method in brief: (§1)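 Fungal spores were suspended in normal saline (one loopful in 3 mL) and lawned on agar plates. Wells were punched with a sterile cork borer and loaded with test compound in DMSO at the different concentrations. A DMSO solvent control was included. Petri dishes were prepared in triplicate and held at 25 °C for 72 h.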
(In general: Agar diffusion results depend on both activity and mobility in agar.)

The subject of experiment [2] is Clostridium perfringens. In words: Antibacterial activity against Clostridium perfringens assessed as zone of inhibition at 500 ug/ml after 24 hrs by agar diffusion method. The experiment is classed as functional. Conditions: read-out: IZ. The method in brief: (§2)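 Well diffusion on Mueller-Hinton agar seeded with 24 h old cultures. Compounds dissolved in DMSO at 1 and 0.5 mg/mL and added to wells punched with a sterile cork borer, with a DMSO-only control. Plates incubated 24 h at 37 °C. Read-out was the inhibition zone in mm, run in triplicate, standard deviation calculated.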

Experiment [3] relates to Bacillus subtilis. Description: Antibacterial activity against Bacillus subtilis assessed as zone of inhibition at 1000 ug/ml after 24 hrs by agar diffusion method. The format is functional. Conditions: read-out: IZ. A digest of the protocol:
(§3)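 Well diffusion on Mueller-Hinton agar seeded with 24 h old bacterial cultures. Test compounds were dissolved in DMSO at 1 and 0.5 mg/mL and added to labeled wells. Plates were incubated 24 h at 37 °C. The inhibition zone around each well was measured in mm. Triplicate experiments, standard deviation calculated.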

For experiment [4], the system named is Nannizzia gypsea. In words: Antifungal activity against Microsporum gypseum at 1000 ug/ml after 72 hrs by agar diffusion method. To be noted: read-out: DIZ. The format is functional. A digest of the protocol:
as §1

Experiment [5] concerns Staphylococcus aureus. In words: Antibacterial activity against Staphylococcus aureus assessed as zone of inhibition at 500 ug/ml after 24 hrs by agar diffusion method. The experiment is classed as functional. To be noted: read-out: IZ. The method in brief:
as §3

Experiment [6] relates to Escherichia coli. Description: Antibacterial activity against Escherichia coli ATCC 25922 assessed as zone of inhibition at 1000 ug/ml after 24 hrs by agar diffusion method. The experiment is classed as functional. Conditions: ATCC 25922, 24 h, read-out: IZ. The method in brief:
as §3

The subject of experiment [7] is Clostridium perfringens. Description: Antibacterial activity against Clostridium perfringens assessed as zone of inhibition at 1000 ug/ml after 24 hrs by agar diffusion method. The format is functional. Conditions: read-out: IZ. A digest of the protocol: as §2
Experiment [8] relates to Aspergillus flavus. Description: Antifungal activity against Aspergillus flavus at 500 ug/ml after 72 hrs by agar diffusion method. Conditions: read-out: DIZ. The experiment is classed as functional. The method in brief:
as §1

The subject of experiment [9] is Salmonella typhimurium. In words: Antibacterial activity against Salmonella Typhimurium assessed as zone of inhibition at 1000 ug/ml after 24 hrs by agar diffusion method. The format is functional, Salmonella enterica subsp. enterica serovar Typhimurium. To be noted: Salmonella enterica, read-out: IZ. A digest of the protocol:
as §3

The subject of experiment [10] is Candida albicans. Description: Antifungal activity against Candida albicans at 1000 ug/ml after 72 hrs by agar diffusion method by agar diffusion method. The experiment is classed as functional. Conditions: read-out: DIZ. A digest of the protocol:
as §1

The subject of experiment [11] is Bacillus subtilis. In words: Antibacterial activity against Bacillus subtilis assessed as zone of inhibition at 500 ug/ml after 24 hrs by agar diffusion method. The experiment is classed as functional. To be noted: read-out: IZ. The method in brief: as §3
The test system of experiment [12] is Aspergillus niger. In words: Antifungal activity against Aspergillus niger at 500 ug/ml after 72 hrs by agar diffusion method. The experiment is classed as functional. To be noted: read-out: DIZ. The method in brief: as §1
In experiment [13] the test system is Pseudomonas aeruginosa. In words: Antibacterial activity against Pseudomonas aeruginosa ATCC 27853 assessed as zone of inhibition at 1000 ug/ml after 24 hrs by agar diffusion method. The experiment is classed as functional. Conditions: ATCC 27853, 24 h, read-out: IZ. The method in brief: as §3
The test system of experiment [14] is Salmonella typhimurium. In words: Antibacterial activity against Salmonella Typhimurium assessed as zone of inhibition at 500 ug/ml after 24 hrs by agar diffusion method. The experiment is classed as functional, Salmonella enterica subsp. enterica serovar Typhimurium. To be noted: Salmonella enterica, read-out: IZ. A digest of the protocol: as §3
Experiment [15] deals with Aspergillus niger. In words: Antifungal activity against Aspergillus niger at 1000 ug/ml after 72 hrs by agar diffusion method. The format is functional. To be noted: read-out: DIZ. The method in brief: as §1
The test system of experiment [16] is Escherichia coli. In words: Antibacterial activity against Escherichia coli ATCC 25922 assessed as zone of inhibition at 500 ug/ml after 24 hrs by agar diffusion method. To be noted: ATCC 25922, 24 h, read-out: IZ. The experiment is classed as functional. A digest of the protocol: as §3
The subject of experiment [17] is Pseudomonas aeruginosa. Description: Antibacterial activity against Pseudomonas aeruginosa ATCC 27853 assessed as zone of inhibition at 500 ug/ml after 24 hrs by agar diffusion method. The format is functional. To be noted: ATCC 27853, 24 h, read-out: IZ. The method in brief:
as §3

The test system of experiment [18] is Aspergillus flavus. In words: Antifungal activity against Aspergillus flavus at 1000 ug/ml after 72 hrs by agar diffusion method. The format is functional. To be noted: read-out: DIZ. The method in brief:
as §1

Experiment [19] deals with Candida albicans. Description: Antifungal activity against Candida albicans at 500 ug/ml after 72 hrs by agar diffusion method. To be noted: read-out: DIZ. The experiment is classed as functional. A digest of the protocol:
as §1

In experiment [20] the test system is Nannizzia gypsea. Description: Antifungal activity against Microsporum gypseum at 500 ug/ml after 72 hrs by agar diffusion method. Conditions: read-out: DIZ. The format is functional. The method in brief:
as §1

The subject of experiment [21] is Staphylococcus aureus. Description: Antibacterial activity against Staphylococcus aureus assessed as zone of inhibition at 1000 ug/ml after 24 hrs by agar diffusion method. The format is functional. Conditions: read-out: IZ. A digest of the protocol: as §3
The test system of experiment [22] is Trichophyton rubrum. In words: Antifungal activity against Trichophyton rubrum at 1000 ug/ml after 72 hrs by agar diffusion method. To be noted: read-out: DIZ. The experiment is classed as functional. The method in brief: as §1

As to `c1ccc(-c2ccc(-c3n[nH]cc3-c3nc(-c4ccccc4)c(-c4ccccc4)[nH]3)cc2)cc1`, the zone of inhibition at 500 µg/mL in experiment [1] was determined as 8 mm; in experiment [2], 1 mm; in experiment [5], 1 mm; in [8], 7 mm; in [11], 2 mm; in experiment [12], 9 mm. The zone of inhibition at 500 µg/mL was determined as 3 mm in [14]; 2 mm in experiment [16]; 3 mm in experiment [17]; 8 mm in experiment [19]; 4 mm in experiment [20]. The zone of inhibition at 1000 µg/mL was found to be 3 mm in experiment [3]; 5 mm in [4]; 3 mm in experiment [6]; 2 mm in experiment [7]; 4 mm in experiment [9]; 9 mm in experiment [10]. The zone of inhibition at 1000 µg/mL came to 4 mm in [13]; 10 mm in experiment [15]; 9 mm in experiment [18]; 2 mm in [21]; 9 mm in experiment [22].

Regarding `Cc1ccc(-c2n[nH]cc2-c2nc(-c3ccccc3)c(-c3ccccc3)[nH]2)cc1`, the zone of inhibition at 500 µg/mL in experiment [1] came out at 11 mm; in experiment [2], 5 mm; in [5] it was 6 mm; in experiment [8] it was 9 mm; in experiment [11], 7 mm; in experiment [12], 9 mm. Also, the zone of inhibition at 500 µg/mL in experiment [14] worked out at 5 mm; in experiment [16], 8 mm; in [17], 4 mm; in experiment [19], 9 mm; in [20], 2 mm. Moreover, the zone of inhibition at 1000 µg/mL in experiment [3] came to 8 mm; in experiment [4], 3 mm; in experiment [6], 14 mm; in [7], 6 mm; in experiment [9] it was 6 mm; in experiment [10], 10 mm. For the same molecule, the zone of inhibition at 1000 µg/mL is 6 mm in experiment [13]; 10 mm in experiment [15]; 10 mm in experiment [18]; 7 mm in [21]; 12 mm in experiment [22].

With `Clc1cc(-c2n[nH]cc2-c2nc(-c3ccccc3)c(-c3ccccc3)[nH]2)c(Cl)s1`, the zone of inhibition at 500 µg/mL in experiment [1] turned out to be 9 mm; in experiment [2], 7 mm; in experiment [5], 5 mm; in experiment [8] it was 9 mm; in experiment [11] it was 3 mm; in experiment [12], 9 mm. Also, the zone of inhibition at 500 µg/mL in experiment [14] is 6 mm; in experiment [16] it was 5 mm; in experiment [17] it was 5 mm; in experiment [19] it was 9 mm; in experiment [20], 4 mm. The zone of inhibition at 1000 µg/mL in experiment [3] came to 4 mm; in experiment [4], 5 mm; in experiment [6], 6 mm; in experiment [7] it was 8 mm; in [9] it was 7 mm; in experiment [10], 10 mm. Also, the zone of inhibition at 1000 µg/mL in experiment [13] turned out to be 6 mm; in [15] it was 10 mm; in experiment [18] it was 10 mm; in experiment [21] it was 6 mm; in experiment [22], 10 mm.

With `CSc1ccc(-c2n[nH]cc2-c2nc(-c3ccc(Br)cc3)c(-c3ccc(Br)cc3)[nH]2)cc1`, the zone of inhibition at 500 µg/mL in experiment [1] was 7 mm; in experiment [2] it was 3 mm; in [5], 2 mm; in experiment [8], 12 mm; in experiment [11] it was 4 mm; in [12], 5 mm. In addition, the zone of inhibition at 500 µg/mL in experiment [14] was 3 mm; in [16] it was 2 mm; in experiment [17], 2 mm; in [19], 11 mm; in experiment [20], 3 mm. The zone of inhibition at 1000 µg/mL in experiment [3] is 5 mm; in experiment [4], 4 mm; in experiment [6], 3 mm; in [7], 4 mm; in experiment [9], 4 mm; in [10], 12 mm. For the same molecule, the zone of inhibition at 1000 µg/mL came out at 3 mm in [13]; 6 mm in experiment [15]; 13 mm in experiment [18]; 3 mm in [21]; 8 mm in [22].

As to `Clc1ccc(-c2n[nH]cc2-c2nc(-c3ccc(Br)cc3)c(-c3ccc(Br)cc3)[nH]2)c(Cl)c1`, the zone of inhibition at 500 µg/mL came out at 9 mm in [1]; 2 mm in experiment [2]; 3 mm in experiment [5]; 4 mm in [8]; 4 mm in [11]; 4 mm in experiment [12]. Besides, the zone of inhibition at 500 µg/mL is 3 mm in [14]; 4 mm in experiment [16]; 4 mm in [17]; 8 mm in [19]; 3 mm in [20]. In addition, the zone of inhibition at 1000 µg/mL in experiment [3] was determined as 5 mm; in [4], 4 mm; in [6], 5 mm; in experiment [7], 3 mm; in experiment [9], 4 mm; in [10] it was 9 mm. Further, the zone of inhibition at 1000 µg/mL was 5 mm in experiment [13]; 5 mm in experiment [15]; 5 mm in experiment [18]; 4 mm in [21]; 10 mm in experiment [22].

`Brc1ccc(-c2nc(-c3c[nH]nc3-c3ccc(-c4ccccc4)cc3)[nH]c2-c2ccc(Br)cc2)cc1`: the zone of inhibition at 500 µg/mL in [1] came out at 3 mm; in [2], 1 mm; in [5], 1 mm; in experiment [8] it was 3 mm; in experiment [11] it was 3 mm; in [12], 2 mm. Further, the zone of inhibition at 500 µg/mL amounted to 2 mm in experiment [14]; 2 mm in experiment [16]; 1 mm in [17]; 2 mm in [19]; 1 mm in experiment [20]. For the same molecule, the zone of inhibition at 1000 µg/mL in [3] was 4 mm; in [4] it was 2 mm; in experiment [6] it was 3 mm; in experiment [7], 2 mm; in experiment [9] it was 3 mm; in experiment [10], 3 mm. Besides, the zone of inhibition at 1000 µg/mL in experiment [13] was found to be 2 mm; in [15], 3 mm; in [18] it was 4 mm; in [21] it was 2 mm; in experiment [22] it was 4 mm.

(Values after ChEMBL document CHEMBL1806356, “Synthesis, characterization and antimicrobial studies of some new pyrazole incorporated imidazole derivatives” (Eur J Med Chem, 2011).)
